Measured values taken from ChEMBL document CHEMBL4433227, “Enhancing the ligand efficiency of anti-HIV compounds targeting frameshift-stimulating RNA” (Bioorg Med Chem, 2019).
Activity calls are given as the source filed them. No cut-off for these calls is given here.

Experiments:
[1] = system: Human immunodeficiency virus 1; assay: Binding affinity to HIV-1 FSS RNA assessed as association rate constant by SPR assay
Outline: (§1)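 Compounds injected in HBS at 80 μL/min for 1 min, at least two injections per concentration. Each curve fit to a 1:1 Langmuir model, using the two lowest fittable concentrations. Kinetic constants averaged.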

[2] = system: Human immunodeficiency virus 1; assay: Antiviral activity against HIV1 3B infected in human MT2 cells assessed as reduction in p24 Gag protein production at 25 uM on day 6 post infection by ELISA relative to control; type: functional; set-up: scale not given: the % may be the effect or the level left
[3] = (§2) Competitive binding affinity to HIV-1 FSS RNA assessed as dissociation constant in presence of bulk yeast tRNA by SPR assay; set-up: species or system Human immunodeficiency virus 1
[4] = Cytotoxicity against human HEK293FT cells assessed as reduction in viability at < 40 uM after 24 hrs by WST1 assay; type: cell-based
Outline: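 HEK293FT cells, 2.5×10^4/well in triplicate, grown in DMEM with 10% FBS and 1% pen-strep at 37 °C. After 4 h adherence, compound dilutions added for 24 h. WST-1 then added for 1 h and the signal read on a plate reader. Mitochondrial activity taken as the metabolic read-out.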

[5] = Binding affinity to HIV-1 FSS RNA assessed as dissociation constant by SPR assay; set-up: species or system Human immunodeficiency virus 1; outline: as §1
[6] = system: Human immunodeficiency virus 1; assay: Binding affinity to HIV-1 FSS RNA assessed as dissociation rate constant by SPR assay; outline: as §1
[7] = species on record: Homo sapiens; assay: Binding affinity to human BDNF RNA at 2 uM dialyzed up to 36 hrs by HPLC analysis
Outline: (§3)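 RNAs refolded at 2.5 μM in PBS with 1 mM EDTA (25 °C, 90 °C, then 27 °C). Tubes (3500 MWCO) held 200 μL of RNA, in duplicate, with an RNA-free control tube. Dialysis against 2.0 μM compound in PBS for 36 h. Compound concentration inside the tubes measured by HPLC.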

[8] = species on record: Homo sapiens; assay: Binding affinity to human IRF5 RNA at 2 uM dialyzed up to 36 hrs by HPLC analysis; outline: as §3
[9] = system: Human immunodeficiency virus 1; assay: Binding affinity to HIV-1 FSS RNA at 2 uM dialyzed up to 36 hrs by HPLC analysis; outline: as §3
[10] = system: Human immunodeficiency virus; assay: Antiviral activity against pseudotyped HIV assessed as reduction in viral production; type: functional, organism-based
[11] = system: Human immunodeficiency virus; assay: Antiviral activity against pseudotyped HIV assessed as reduction in viral infectivity; type: functional, organism-based
[12] = system: Human immunodeficiency virus; assay: Binding affinity to HIV frameshift-stimulating RNA assessed as upregulation of HIV p160 Gag-pol protein expression by Western blot analysis
[13] = system: Human immunodeficiency virus 1; assay: Antiviral activity against HIV1 3B; type: functional, organism-based
[14] = system: Human immunodeficiency virus 1; assay: Antiviral activity against patient derived multidrug resistant HIV1 AD.MDR01; type: functional, organism-based
[15] = system: Human immunodeficiency virus 1; assay: Antiviral activity against HIV1 3B infected in human MT2 cells assessed as reduction in p24 Gag protein production on day 6 post infection by ELISA; type: functional, organism-based; settings: Human immunodeficiency virus 1, 3B, MT2, 144 h
[16] = system: Human immunodeficiency virus 1; assay: as §2

**Q.** Which Ka [1] does the source give for `CCc1nc2ccccc2cc1C(=O)N(C)[C@@H](CCn1cc(C[C@@H](C(=O)N2CCC[C@H]2C(=O)N(C)[C@@H](Cc2ccccc2)C(=O)NCCCN)N(C)C(=O)c2cc3ccccc3nc2CC)nn1)C(=O)N1CCC[C@H]1C(=O)N(C)[C@@H](Cc1ccccc1)C(=O)NCCCN` here?
**A.** 6.49 ×10⁴ /M.s

**Q.** And the Activity [2]?
**A.** 63%

**Q.** And the Kd [3]?
**A.** 132 nM

**Q.** And the Activity [4]?
**A.** Toxic

**Q.** And the Kd [5]?
**A.** 497 nM

**Q.** What about the Kdiss [6] of the same compound?
**A.** 2.37 ×10⁻² /s

**Q.** What does the source list for `CN(C(=O)c1cnc2ccccc2c1)[C@@H](CCn1cc(C[C@@H](C(=O)N2C[C@H](O)C[C@H]2C(=O)N(C)[C@@H](Cc2ccccc2)C(=O)NCCCN)N(C)C(=O)c2cnc3ccccc3c2)nn1)C(=O)N1C[C@H](O)C[C@H]1C(=O)N(C)[C@@H](Cc1ccccc1)C(=O)NCCCN`?
**A.** Ka [1]: 6.74 ×10⁴ /M.s; Activity [2]: 63%; Kd [3]: 183 nM; Kd [5]: 110 nM; Kdiss [6]: 5.42 ×10⁻³ /s

**Q.** Which Ka [1] does the source give for `CCc1nc2ccccc2cc1C(=O)N(C)[C@@H](CCn1cc(C[C@@H](C(=O)N2CCC[C@H]2C(=O)N(C)[C@@H](Cc2ccccc2)C(N)=O)N(C)C(=O)c2cc3ccccc3nc2CC)nn1)C(=O)N1CCC[C@H]1C(=O)N(C)[C@@H](Cc1ccccc1)C(N)=O` here?
**A.** 1.69 ×10³ /M.s

**Q.** What about the Kd [3] of the same compound?
**A.** 16800 nM

**Q.** What about the Kd [5] of the same compound?
**A.** 19300 nM

**Q.** What about the Kdiss [6] of the same compound?
**A.** 2.07 ×10⁻² /s

**Q.** For `CN(C(=O)c1cnc2ccccc2c1)[C@@H](CCn1cc(C[C@@H](C(=O)N2CCC[C@H]2C(=O)N(C)[C@@H](Cc2ccccc2)C(=O)NCCCN)N(C)C(=O)c2cnc3ccccc3c2)nn1)C(=O)N1CCC[C@H]1C(=O)N(C)[C@@H](Cc1ccccc1)C(=O)NCCCN`, which Activity [7] is on record?
**A.** Active

**Q.** And the Ka [1]?
**A.** 5.66 ×10⁴ /M.s

**Q.** And the Activity [2]?
**A.** 63%

**Q.** And the Kd [3]?
**A.** 124 nM

**Q.** And the Activity [8]?
**A.** Active

**Q.** What about the Kd [5] of the same compound?
**A.** 62.2 nM

**Q.** What about the Kdiss [6] of the same compound?
**A.** 2.26 ×10⁻³ /s

**Q.** What about the Activity [9] of the same compound?
**A.** Active

**Q.** With `CCc1nc2ccccc2cc1C(=O)N(C)[C@@H](CCn1cc(C[C@@H](C(=O)N2C[C@H](O)C[C@H]2C(=O)N(C)[C@@H](Cc2ccccc2)C(=O)NCCCN)N(C)C(=O)c2cc3ccccc3nc2CC)nn1)C(=O)N1C[C@H](O)C[C@H]1C(=O)N(C)[C@@H](Cc1ccccc1)C(=O)NCCCN` as the compound, how does the Ka [1] read?
**A.** 1.49 ×10⁴ /M.s

**Q.** And the Activity [2]?
**A.** 63%

**Q.** What about the Kd [3] of the same compound?
**A.** 441 nM

**Q.** And the Kd [5]?
**A.** 583 nM

**Q.** And the Kdiss [6]?
**A.** 6.8 ×10⁻³ /s

**Q.** Which results are given for `CCc1nc2cc3ccccc3cc2cc1C(=O)N[C@@H](C/C=C\C[C@H](NC(=O)c1cc2cc3ccccc3cc2nc1CC)C(=O)N1CCC[C@H]1C(=O)N[C@@H](Cc1ccccc1)C(=O)NCCCN)C(=O)N1CCC[C@H]1C(=O)N[C@@H](Cc1ccccc1)C(=O)NCCCN`?
**A.** Activity [10]: Active; Activity [11]: Active; Activity [12]: Dose-dependent effect; Kd [5]: 102 nM

**Q.** Which Ka [1] does the source give for `CCc1nc2cc3ccccc3cc2cc1C(=O)N(C)[C@@H](CCn1cc(C[C@@H](C(=O)N2CCC[C@H]2C(=O)N(C)[C@@H](Cc2ccccc2)C(=O)NCCCN)N(C)C(=O)c2cc3cc4ccccc4cc3nc2CC)nn1)C(=O)N1CCC[C@H]1C(=O)N(C)[C@@H](Cc1ccccc1)C(=O)NCCCN` here?
**A.** 1.9 ×10⁵ /M.s

**Q.** And the Activity [10]?
**A.** Active

**Q.** And the Activity [13]?
**A.** Active

**Q.** And the Activity [11]?
**A.** Active

**Q.** What about the Kd [3] of the same compound?
**A.** 130 nM

**Q.** What about the Activity [12] of the same compound?
**A.** Dose-dependent effect

**Q.** And the Kd [5]?
**A.** 16 nM

**Q.** And the Activity [14]?
**A.** Active

**Q.** What about the Kdiss [6] of the same compound?
**A.** 3 ×10⁻³ /s

**Q.** What about the IC50 [15] of the same compound?
**A.** 4860 nM

**Q.** With `CN(C(=O)c1cnc2ccccc2c1)[C@@H](CCn1cc(C[C@@H](C(=O)N2C[C@H](O)C[C@H]2C(=O)N(C)[C@@H](Cc2ccccc2)C(N)=O)N(C)C(=O)c2cnc3ccccc3c2)nn1)C(=O)N1C[C@H](O)C[C@H]1C(=O)N(C)[C@@H](Cc1ccccc1)C(N)=O` as the compound, how does the Ka [1] read?
**A.** 4.09 ×10³ /M.s

**Q.** What about the Kd [5] of the same compound?
**A.** 1470 nM

**Q.** And the Kdiss [6]?
**A.** 5.41 ×10⁻³ /s

**Q.** Which Activity [16] does the source give for `NC[C@@H]1O[C@H](O[C@H]2[C@@H](O)[C@H](O[C@@H]3[C@@H](O)[C@H](N)C[C@H](N)[C@H]3O[C@H]3O[C@H](CN)[C@@H](O)[C@H](O)[C@H]3N)O[C@@H]2CO)[C@H](N)[C@@H](O)[C@@H]1O` [FRAMYCETIN] here?
**A.** inactive

**Q.** What about the Kd [5] of the same compound?
**A.** 779000 nM
